Calls of active or inactive are those of the source. The calls are words filed in the database; no cut-off is given here.
Key:
[1] = molecular target: T1, 17-beta-hydroxysteroid dehydrogenase type 1 (Homo sapiens, UniProt P14061)
T1 sequence (P14061 whole entry): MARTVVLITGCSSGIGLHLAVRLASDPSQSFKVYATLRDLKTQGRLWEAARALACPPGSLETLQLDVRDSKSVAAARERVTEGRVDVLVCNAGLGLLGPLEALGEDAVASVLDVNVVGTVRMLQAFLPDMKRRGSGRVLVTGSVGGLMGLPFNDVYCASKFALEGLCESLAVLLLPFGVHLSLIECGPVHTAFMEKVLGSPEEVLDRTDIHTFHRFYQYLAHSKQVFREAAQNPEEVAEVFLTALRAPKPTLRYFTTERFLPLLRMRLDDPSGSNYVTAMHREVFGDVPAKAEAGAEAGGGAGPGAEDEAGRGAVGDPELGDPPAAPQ

[2] = molecular target: T2, 17-beta-hydroxysteroid dehydrogenase type 2 (Homo sapiens, UniProt P37059); assay: Inhibition of human placental 17betaHSD2 by radiodetection assay
T2 sequence (P37059 whole entry): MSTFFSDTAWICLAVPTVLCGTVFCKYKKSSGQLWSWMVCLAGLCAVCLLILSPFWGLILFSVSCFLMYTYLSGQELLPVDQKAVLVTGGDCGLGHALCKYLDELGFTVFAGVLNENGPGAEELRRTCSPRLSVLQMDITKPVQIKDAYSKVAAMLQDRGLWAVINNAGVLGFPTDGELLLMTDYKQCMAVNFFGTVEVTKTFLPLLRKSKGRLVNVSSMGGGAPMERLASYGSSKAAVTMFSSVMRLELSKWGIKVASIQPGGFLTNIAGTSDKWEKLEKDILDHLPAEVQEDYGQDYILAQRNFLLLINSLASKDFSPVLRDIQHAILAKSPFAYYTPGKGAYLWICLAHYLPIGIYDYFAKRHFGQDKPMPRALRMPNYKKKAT
Method in brief: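 Microsomal fraction from fresh human placenta (pellet after homogenisation and centrifugation). Incubated 20 min at 37 °C with NAD+ 1500 μM and unlabeled E2 plus [2,4,6,7-3H]E2 (500 nM final) in phosphate buffer 50 mM with 20% glycerol and 1 mM EDTA, 1% DMSO. Stopped with HgCl2 and ether-extracted. Substrate and product separated by HPLC with radiodetection. Mean of three determinations.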

[3] = Tmax in Wistar rat at 10 mg/kg, po; type: ADME, organism-based; design: dose 10 mg/kg, route oral; details: in vivo
Method in brief: (§1)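 Male Wistar rats (300-330 g), jugular-vein cannulated under ketamine/xylazine anaesthesia, sampled while freely moving. Oral cassette dosing by feeding needle to four rats at 10 mg/kg in labrasol/water (1:1), 5 mL/kg. Blood taken at 0, 1, 2, 3, 4, 6, 8, 10 and 24 h postdose; plasma frozen at -20 °C and quantified by HPLC-MS/MS.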

[4] = tested on: Rattus norvegicus; assay: AUC (0 to infinity) in Wistar rat at 10 mg/kg, po; type: ADME, organism-based, Plasma; design: time infinity, dose 10 mg/kg, route oral; details: in vivo
Method in brief: as §1

[5] = molecular target: Cytochrome P450 2C19 (Homo sapiens, UniProt P33261); assay: Inhibition of human hepatic CYP2C19; type: ADME
Cytochrome P450 2C19, sequence (P33261 whole entry): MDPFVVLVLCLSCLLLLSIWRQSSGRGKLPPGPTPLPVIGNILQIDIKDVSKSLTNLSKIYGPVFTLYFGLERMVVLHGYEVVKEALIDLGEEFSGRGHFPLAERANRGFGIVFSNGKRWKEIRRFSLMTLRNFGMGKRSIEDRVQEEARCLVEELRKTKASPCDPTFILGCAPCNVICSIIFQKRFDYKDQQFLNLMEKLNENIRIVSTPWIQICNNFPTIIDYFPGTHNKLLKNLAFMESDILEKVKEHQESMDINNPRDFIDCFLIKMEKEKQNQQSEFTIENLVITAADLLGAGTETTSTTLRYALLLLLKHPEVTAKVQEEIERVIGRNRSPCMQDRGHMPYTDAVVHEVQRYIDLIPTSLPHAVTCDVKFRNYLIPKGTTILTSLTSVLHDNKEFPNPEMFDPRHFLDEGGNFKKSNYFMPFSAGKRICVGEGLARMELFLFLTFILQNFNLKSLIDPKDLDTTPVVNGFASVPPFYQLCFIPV
Method in brief: (§2)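 Tested with commercial P450 inhibition kits, used following the manufacturer's instructions. Values reported as IC50.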

[6] = molecular target: Cytochrome P450 3A4 (Homo sapiens, UniProt P08684); assay: Inhibition of human hepatic CYP3A4; type: ADME
Cytochrome P450 3A4, sequence (P08684 whole entry): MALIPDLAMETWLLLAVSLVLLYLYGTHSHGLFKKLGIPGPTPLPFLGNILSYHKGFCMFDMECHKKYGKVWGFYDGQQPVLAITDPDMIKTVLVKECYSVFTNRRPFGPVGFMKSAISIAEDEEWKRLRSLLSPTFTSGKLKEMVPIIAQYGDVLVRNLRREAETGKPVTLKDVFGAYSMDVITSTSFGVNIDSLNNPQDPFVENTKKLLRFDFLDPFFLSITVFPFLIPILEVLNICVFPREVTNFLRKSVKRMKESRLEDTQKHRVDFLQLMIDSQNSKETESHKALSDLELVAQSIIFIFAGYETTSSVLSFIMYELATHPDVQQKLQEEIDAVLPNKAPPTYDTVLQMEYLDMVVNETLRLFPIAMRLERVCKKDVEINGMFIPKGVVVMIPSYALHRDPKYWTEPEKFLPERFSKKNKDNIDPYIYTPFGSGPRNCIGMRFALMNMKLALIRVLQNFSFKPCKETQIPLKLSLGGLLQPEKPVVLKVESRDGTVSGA
Method in brief: as §2

[7] = Terminal half life in Wistar rat at 10 mg/kg, po; type: ADME, organism-based; design: dose 10 mg/kg, route oral; details: in vivo, read-out: beta t1/2 (converted)
Method in brief: as §1

[8] = molecular target: T3, Estrogen receptor (Homo sapiens) (UniProt P03372); assay: Agonist activity at ER in human T47D cells assessed as stimulation of cell proliferation; type: functional, cell-based
T3 sequence (whole entry): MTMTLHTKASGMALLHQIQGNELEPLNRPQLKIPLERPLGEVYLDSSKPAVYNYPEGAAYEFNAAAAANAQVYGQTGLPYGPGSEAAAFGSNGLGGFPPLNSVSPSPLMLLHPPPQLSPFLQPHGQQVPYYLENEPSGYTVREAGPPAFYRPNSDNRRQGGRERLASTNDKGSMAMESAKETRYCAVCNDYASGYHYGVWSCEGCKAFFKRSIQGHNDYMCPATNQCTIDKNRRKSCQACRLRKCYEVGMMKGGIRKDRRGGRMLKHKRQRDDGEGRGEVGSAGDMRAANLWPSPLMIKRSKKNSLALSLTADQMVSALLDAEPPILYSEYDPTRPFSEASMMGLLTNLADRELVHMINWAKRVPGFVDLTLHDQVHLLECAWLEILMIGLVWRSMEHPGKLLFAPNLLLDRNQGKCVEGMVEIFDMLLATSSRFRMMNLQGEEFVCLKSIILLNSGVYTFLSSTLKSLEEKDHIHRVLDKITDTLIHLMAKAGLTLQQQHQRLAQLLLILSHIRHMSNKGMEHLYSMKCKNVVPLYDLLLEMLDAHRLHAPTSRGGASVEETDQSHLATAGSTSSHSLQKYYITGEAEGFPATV
Method in brief: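 T-47D cells grown 48 h in phenol red-free RPMI 1640 with 5% DCC-FCS, insulin and supplements, then exposed to test compound at 100 nM final (1% ethanol) for 8 days. Medium and additive renewed every 2-3 days. E2 0.1 nM served as positive control, ethanol as negative. Viability read by MTT at 590 nm. Stimulation was expressed relative to E2-induced proliferation, mean of ≥3 independent experiments.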

[9] = molecular target: Cytochrome P450 2D6 (Homo sapiens, UniProt P10635); assay: Inhibition of human hepatic CYP2D6; type: ADME
Cytochrome P450 2D6, sequence (P10635 whole entry): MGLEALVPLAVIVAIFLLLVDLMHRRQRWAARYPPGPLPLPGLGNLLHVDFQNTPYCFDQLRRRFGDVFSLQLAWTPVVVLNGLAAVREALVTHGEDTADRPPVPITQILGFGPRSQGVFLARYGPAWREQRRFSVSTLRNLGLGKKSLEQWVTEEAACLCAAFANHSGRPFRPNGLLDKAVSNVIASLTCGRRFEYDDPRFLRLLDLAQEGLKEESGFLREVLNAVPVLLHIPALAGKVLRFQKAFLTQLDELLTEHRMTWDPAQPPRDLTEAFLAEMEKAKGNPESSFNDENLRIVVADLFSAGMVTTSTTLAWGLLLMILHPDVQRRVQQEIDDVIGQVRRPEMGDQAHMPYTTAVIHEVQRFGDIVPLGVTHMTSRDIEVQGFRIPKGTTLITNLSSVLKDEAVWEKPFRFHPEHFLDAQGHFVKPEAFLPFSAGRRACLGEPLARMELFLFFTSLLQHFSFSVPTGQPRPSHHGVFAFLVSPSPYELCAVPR
Method in brief: as §2

[10] = Cmax in Wistar rat at 10 mg/kg, po; type: ADME, organism-based; design: dose 10 mg/kg, route oral; details: in vivo
Method in brief: as §1

[11] = tested on: T47D; assay: […] in human T47D cells assessed as inhibition of E2 formation in presence of E1

Compound	IC50 [1]	IC50 [2]	also measured
Oc1cccc(-c2cc(-c3ccccc3)c(-c3cccc(O)c3)s2)c1	493 nM	–	–
Oc1cc(-c2ccc(-c3ccc(O)c(F)c3)s2)ccc1F	17 nM	218 nM	–
Oc1ccc(-c2ccc(-c3ccc(O)c(O)c3)s2)cc1	> 5000 nM	–	–
Oc1cccc(-c2cc(-c3ccc(O)c(F)c3)cs2)c1	64 nM	510 nM	–
CCOC(=O)/C=C/c1cc(-c2ccc(-c3cccc(O)c3)s2)ccc1O	130 nM	502 nM	–
Cc1cc(O)cc(-c2ccc(-c3ccc(O)cc3)s2)c1	629 nM	2580 nM	–
Cc1cc(-c2ccc(-c3cccc(O)c3)cc2)ccc1O	171 nM	1250 nM	–
Oc1ccc(-c2ccc(-c3ccc(F)c(O)c3)s2)cc1	113 nM	183 nM	–
Cc1cc(-c2cnc(-c3cccc(O)c3)s2)ccc1O	143 nM	–	–
Oc1cccc(-c2ccc(-c3ccc(O)c(F)c3)cc2)c1	123 nM	872 nM	–
Oc1cccc(-c2cc(-c3cccc(O)c3)c(-c3cccc(O)c3)s2)c1	119 nM	188 nM	–
Cc1cc(-c2csc(-c3cccc(O)c3)c2)ccc1O	64 nM	–	IC50 [5]: 1500 nM; IC50 [6]: > 1500 nM; IC50 [9]: > 1500 nM; IC50 [11]: 362 nM
Oc1cccc(-c2ccc(-c3ccc(O)c(-c4ccccc4)c3)s2)c1	> 5000 nM	–	–
Oc1ccc(-c2ccc(-c3cc(O)cc(F)c3)s2)cc1	42 nM	463 nM	–
Oc1cccc(-c2ccc(-c3ccc(F)c(O)c3)cc2)c1	51 nM	253 nM	–
Oc1cc(F)cc(-c2ccc(-c3ccc(O)c(F)c3)s2)c1	29 nM	227 nM	–
O=C(/C=C/c1cc(-c2ccc(-c3cccc(O)c3)s2)ccc1O)Nc1ccccc1	427 nM	468 nM	–
Cc1ccc(-c2ccc(-c3ccc(O)cc3)s2)cc1O	> 5000 nM	–	–
Cc1cc(-c2cccc(O)c2)sc1-c1cccc(O)c1	567 nM	856 nM	–
Oc1cccc(-c2ccc(-c3cc(F)c(O)c(F)c3)s2)c1	56 nM	312 nM	–
O=C(CCc1cc(-c2ccc(-c3cccc(O)c3)s2)ccc1O)Nc1ccccc1	620 nM	982 nM	–
Oc1ccc(-c2cc(-c3cccc(O)c3)c(-c3cccc(O)c3)s2)cc1	> 1000 nM	–	–

More lines, main results first:

IC50 [1]	IC50 [2]	Compound	also measured
46 nM	–	Cc1cc(-c2ccc(-c3cccc(O)c3)s2)ccc1O	Tmax [3]: 4 h; AUC [4]: 12275 ng/mL; IC50 [5]: 940 nM; IC50 [6]: 500 nM; half-life [7]: 3.8 h; Activity [8]: inactive; IC50 [9]: > 1500 nM; Cmax [10]: 905 ng/mL; IC50 [11]: 426 nM
350 nM	276 nM	Cc1ccc(S(=O)(=O)NCc2cccc(-c3ccc(-c4cccc(O)c4)s3)c2)cc1	–
780 nM	2640 nM	Oc1cccc(-c2ccc(-c3ccc(F)c(F)c3)s2)c1	–
–	1820 nM	Oc1cccc(-c2ccc(-c3cccc(F)c3)s2)c1	–
8 nM	–	Oc1cccc(-c2ccc(-c3ccc(O)c(F)c3)s2)c1	Tmax [3]: 8 h; AUC [4]: 19407 ng/mL; IC50 [5]: 1500 nM; IC50 [6]: 820 nM; half-life [7]: 2.7 h; IC50 [9]: > 1500 nM; Cmax [10]: 1390 ng/mL; IC50 [11]: 282 nM
> 5000 nM	–	Oc1cccc(-c2ccc(-c3ccc(S)cc3)s2)c1	–
402 nM	–	Oc1cccc(-c2ccc(-c3ccc(O)c(O)c3)s2)c1	–
38 nM	97 nM	Oc1cccc(-c2ccc(-c3ccc(O)c(C(F)(F)F)c3)s2)c1	–
> 1000 nM	–	N#Cc1ccc(-c2ccc(-c3cccc(O)c3)s2)cc1	–
> 5000 nM	–	Nc1ccc(-c2ccc(-c3cccc(O)c3)s2)cc1	–
–	1570 nM	CS(=O)(=O)Nc1cccc(-c2ccc(-c3cccc(O)c3)s2)c1	–
> 1000 nM	–	CS(=O)(=O)NCc1cccc(-c2ccc(-c3cccc(O)c3)s2)c1	–
–	3650 nM	Oc1cccc(-c2ccc(-c3ccc(F)cc3)s2)c1	–
